# HCT116 bCat-KO – primary screen for growth suppressors in beta-catenin knockout HCT116 cells (colon tumor, human) | HCT116 beta-catenin knockout viability, CellTiter-Glo, 60 h; active compounds read low | 140,000 compounds, 1.5% hits | viability, % at 10 µM;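 active means viability at or under a set limit, the compound median less 4 SD, cut at about 6% in these data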;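 further: 0% = Hyamine 1622 control at 20 µM and 100% = untreated cell control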
# Fibroblast inh – antiproliferative effect on LL 47 fibroblasts – human, LL 47 cells, CellTiter-Glo luminescence, primary screen | LL 47 human lung fibroblast viability, ATP luminescence; active compounds read low | viability, % at 10 µM | 85,000 compounds, 1.1% hits;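 active means viability at or below 50% in the single dose screen; inactive means viability above 50%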;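 further: compound exposure lasted 72 h before the ATP readout; 100% = median luminescence of untreated cell-only wells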
#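 Signal: luminescent ATP detection, CellTiter-Glo; assay system: LL 47 human lung fibroblasts; input: 1,150 cells/well; incubation: overnight cell rest, 72 h compound treatment at 37 °C; measure: % viability versus median cells-only luminescence; medium: IMEM growth medium with 15% fetal bovine serum; dosing: compound addition at 0.1% DMSO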
# Phagocyt inh – inhibitors of macrophage phagocytosis, primary screen, imaging, J774A.1 cells, IgG beads; J774A.1 macrophage IgG-bead phagocytosis; inhibition, % at 5 µM; 110,000 compounds, 0.07% hits; AID 1029, 2008;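 active means inhibition above the mean of the plate negative controls plus 5 SD, cut at about 13% in these data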;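 further: phagocytic index as fraction of beads internalized from green versus red external bead signal; plate controls were DMSO negative control for no effect and cytochalasin-D positive control for full effect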
# H69AR inhibit – proliferation blockers of H69AR lung cancer cells, primary screen, cell-based, human, 86K library | H69AR lung tumor viability, ATP luminescence, 72 h; active compounds read low | viability, % at 10 µM | 85,000 compounds, 6% hits | AID 598, 2007;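 active means viability at or below 40%; inactive means viability above 40%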;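 further: multidrug resistant small cell line overexpressing MRP-1 efflux transporter; 100% = mean luminescence of untreated control wells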
# HCT116 PTEN-null – growth suppression of PTEN-null HCT116, primary screen, cell-based, CellTiter-Glo | HCT116 PTEN-null viability, 60 h; active compounds read low | viability, % at 10 µM | 140,000 compounds, 1.2% hits | AID 827, 2007;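 active means viability at or below a set limit, 4 SD under the median of all tested compounds, cut at about 3.7% in these data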;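 further: PTEN knockout HCT116 line with beta catenin targeted HCT116 as companion control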
# HUVEC inhibit – inhibitors of HUVEC proliferation, primary screen, cell-based, 384-well; CellTiter-Glo luminescence, 72 h; active compounds read low; viability, % at 10 µM (by protocol); 86,000 compounds, 1.1% hits; AID 648, 2007;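 active means viability at or below 30%; inactive means viability above 30%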;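 further: 100% = median luminescence of DMSO-only cell control wells on each plate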
# * marks the source's active call; other numbers are inactive results; . = not tested or not shown. This is one part of a sample in which hits are shown more often than they occur.
SMILES,HCT116 bCat-KO,Fibroblast inh,Phagocyt inh,H69AR inhibit,HCT116 PTEN-null,HUVEC inhibit
COc1ccc(NC(=O)CN2C(=O)c3cccc4cccc2c34)cc1OC,87.3,74.1,-1.1,85.1,99.0,71.0
Cc1ccc(NC(=S)Nc2ccc(C(C)C)cc2)cc1S(=O)(=O)N1CCCCCC1,14.3,.,-0.6,.,10.4,.
CCOc1ccc(S(=O)(=O)Nc2ccccc2C(=O)NCC2CCCO2)cc1 (centres undefined),99.9,97.1,-0.3,97.0,88.1,104.0
Cc1ccc(-c2ccc(/C=C3\C(=O)ON=C3c3ccccc3)o2)c([N+](=O)[O-])c1,36.1,.,.,.,51.9,.
c1ccc(-c2nc(NCc3cccnc3)c3oc4ccccc4c3n2)cc1,57.8,87.4,-2.9,37.8*,52.3,66.8
COc1ccccc1N1C(=O)C2ON(c3ccccc3)C(c3ccc(N(C)C)cc3)C2C1=O (centres undefined),99.2,106.7,-8.9,10.6*,93.5,80.7
O=C(O)c1cccc2cccnc12,93.9,97.5,1.2,91.8,102.5,111.6
Cn1cc(C2NC(=O)c3c(sc4c3CCCC4)N2)c2ccccc21 (centres undefined),.,90.7,.,28.0*,.,84.8
C(=C1/CCCC2=C1Nc1ncnn1C2c1ccccc1)/c1ccccc1 (centres undefined),1.5*,4.1*,5.8,0.8*,1.5*,12.9*
CC(=O)c1ccccc1OCC(O)CN1CCN(C(c2ccccc2)c2ccccc2)CC1 (centres undefined),37.8,77.2,1.4,9.8*,37.3,68.7
Cc1nc2c(ccc3nc(NC(=O)c4ccc(S(=O)(=O)N(C)C)cc4)sc32)s1,80.3,94.6,-3.1,35.2*,74.3,46.7
COc1cc(C2C(C#N)=C(N)Oc3cc(N(C)C)ccc32)cc2c1OCO2 (centres undefined),12.9,50.7,.,26.6*,17.4,53.2
COc1ccc(OC)c(-c2cc(C(=O)Nc3c(C)nn(Cc4ccccc4)c3C)no2)c1,73.3,101.2,-0.1,64.8,61.8,90.3
O=C(Nc1nc2c(cc3c4c(cccc42)CC3)s1)c1ccccc1Cl,89.3,.,.,.,71.2,.
COc1ccc(/C=C/C(=O)NCC(=O)N/N=C/c2cc(Br)ccc2OC)cc1,64.7,92.9,.,56.2,72.5,71.7
COc1ccc2[nH]c3c(N4CCN(Cc5ccc6c(c5)OCO6)CC4)ncnc3c2c1,11.3,89.5,-0.7,48.6,8.0,54.1
CN(C)CCNC(=O)C(=O)NCC1OCCCN1S(=O)(=O)c1cccs1 (centres undefined),94.8,.,-2.5,.,94.5,.
CSc1nc2sc3c(c2c2nnnn12)CC(C)(C)OC3,.,94.5,.,98.3,.,93.6
COc1cccc(-c2nnc(NC(=O)c3ccccc3Br)o2)c1,.,93.4,.,34.4*,.,78.3
COc1ccc2nc(NC(=O)c3cccc(OCc4c(C)noc4C)c3)sc2c1,15.1,58.9,0.3,21.2*,15.7,48.6
Cn1c(=O)n(C)c2cc(NC(=O)CSc3nnc(-c4ccccc4O)n3-c3ccccc3)ccc21,60.3,90.4,-0.2,32.9*,63.1,74.8
CCCN(CCC)S(=O)(=O)c1ccc(C(=O)Nc2nnc(CSC)o2)cc1,36.4,83.8,-2.4,32.0*,24.1,61.1
O=C(Nc1cccc(-c2cnc3ccccc3n2)c1)c1ccccc1,84.6,.,.,.,92.9,.
O=c1ccn(Cc2ccccc2)c(=O)n1Cc1ccccc1,92.0,88.2,-0.5,95.1,86.9,100.1
CCCCn1c(NC(=O)c2ccccc2Cl)c(C#N)c2nc3ccccc3nc21,58.2,94.4,7.0,20.1*,43.1,54.6
SMILES,HCT116 bCat-KO,Fibroblast inh,Phagocyt inh,H69AR inhibit,HCT116 PTEN-null,HUVEC inhibit
CCOC(=O)C1=C(Cc2ccc(Cl)cc2)C(=O)c2ccccc2C1=O,68.9,74.6,-1.7,1.9*,75.6,20.6*
CCOc1ccc(NC(=S)NC(C)c2cccs2)cc1 (centres undefined),87.1,.,-5.5,.,92.5,.
Cn1cc(SCC(=O)Nc2nc3ccccc3s2)c2ccccc21,85.1,97.1,-0.2,71.3,75.6,10.5*
CC(=O)Oc1c(C(=O)c2nnc(C)o2)c(=O)n(C)c2ccccc12,98.4,.,-4.2,.,102.5,.
COc1cc(NC(=O)c2nnn(Cc3ccc(SC)cc3)c2N)cc(OC)c1,85.1,100.7,-0.3,95.7,75.4,97.7
CCCCc1cc(=O)oc2cc(OCC(=O)N3CCc4ccccc43)ccc12,94.0,104.2,0.2,28.8*,99.2,55.4
CCN(CC)S(=O)(=O)c1ccc(-c2nnc(SCc3nnc(-c4ccc(C)cc4)o3)o2)cc1,76.3,77.5,-0.5,3.3*,78.6,33.0
COc1ccc(-c2c(C(F)(F)F)oc3cc(OCC(=O)Nc4ccccc4C(F)(F)F)ccc3c2=O)cc1OC,1.4*,.,.,.,4.5,.
CCn1c(CNC(=O)c2ccco2)nnc1SCC(=O)Nc1ccc(Br)cc1F,89.6,100.0,.,94.2,95.5,96.9
C=CCn1c(C)cc(C(=O)CSc2n[nH]c(N)n2)c1C,93.6,98.6,-0.3,90.8,99.1,91.8
COc1ccc(NC(=O)C(Sc2nnc(-c3ccncc3)n2-c2ccccc2C)c2ccccc2)cc1Cl (centres undefined),60.9,.,.,.,61.0,.
O=C1COc2ccc(C(=O)/C=C/c3ccccc3)cc2N1,10.1,.,-4.7,.,7.6,.
CCOCc1cnc(C)nc1NCC(=O)c1c(C)n(C)c2ccc(OC)cc12,94.4,95.8,-0.8,34.2*,90.7,60.9
COc1ccccc1CCNC(=O)/C(=C/c1cccnc1)NC(=O)c1ccccc1,89.4,.,-7.9,.,92.5,.
COC(=O)c1cc(CN2CCN(c3ccccc3C)CC2)ccc1O,83.3,99.3,-1.3,101.4,83.0,110.5
O=C(Oc1ccc(Cl)c2cccnc12)c1ccco1,5.3*,4.2*,1.5,1.3*,6.4,31.8
Cc1ccc(C2Nc3cccc4cccc(c34)N2)s1,98.7,.,-6.8,.,101.7,.
C=CCN1C(=O)C2(/C(=C(\O)c3ccc4c(c3)OCCO4)C(=O)C(=O)N2CCCOC)c2ccccc21 (centres undefined),91.6,99.3,.,97.1,95.1,98.3
CS(=O)(=O)N(CC(=O)NCc1ccc2c(c1)OCO2)Cc1ccccc1,93.8,93.9,1.2,90.1,97.2,106.2
COc1ccc(-c2cc(C(=O)Nc3c(C)nn(Cc4ccccc4Cl)c3C)no2)cc1,62.2,90.0,-0.5,32.8*,65.1,88.1

# Screens (PubChem)
